Compounds with a hit are over-represented: about 2.2% of the library has one in this group of screens.
PDI turbidity = inhibitors of human protein disulfide isomerase; P07237; PDI insulin aggregation turbidity, A650, 90 min; inhibition, % at 10 µM; 350,000 tested, 0.052% active;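 active = mean inhibition across replicates of 30% or more, whatever share of single replicates reach that level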
PvdQ acylase = blocks Pseudomonas aeruginosa PvdQ acylase activity. purified PvdQ acylase, fluorescence plate reader. inhibition, % at 10 µM. 340,000 tested, 0.063% active; in the data active = inhibition above about 30%, passing the limit was not always enough;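 also: 0% = vehicle neutral wells and 100% = reference inhibitor wells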
Env fusion inh = inhibitors of HIV Env-mediated cell fusion. HeLa-JRFL Env/CEM21 cell fusion, luciferase. AID 651610. inhibition, % at 12.3 µM. 360,000 tested, 1.1% active;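 active = mean replicate inhibition score of at least 50 and every replicate individually at or above 50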;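 also: 0% = plate neutral controls and 100% = maraviroc near 300 nM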
FN deposition inh = fibronectin deposition inhibition; AH1F fibroblasts, Alexa488-fibronectin deposition fluorescence, overnight; inhibition, % at 12.6 µM; 350,000 tested, 0.086% active; AID 743247;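 active = mean inhibition across replicates of 30% or more, regardless of how many single replicates reach that level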;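 also: positive control wells lacked labelled fibronectin entirely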
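Test system: AH1F fibroblast monolayer depositing Alexa488-labelled fibronectin into matrix. Input: 10000 cells per well. Technique: fluorescence, ex 485 nm, em 525 nm. Buffer or medium: DMEM plus 2% serum, read in PBS. Timing: 1 h cell adhesion before compound, then overnight fibronectin incubation. Compound: single dose, pinned. Read-out basis: inhibition from reduced deposited-fibronectin fluorescence.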
ERp5 inh = blocks human ERp5 reductase activity on insulin | 350,000 tested, 0.05% active | AID 651711 | inhibition, % at 9.99 µM | ERp5 insulin aggregation, absorbance 650 nm, 90 min | Q15084;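 active = mean replicate inhibition above about 25%, with every replicate also reaching it, limit read from the data, passing the limit was not always enough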
Target sequence (Q15084 whole entry, looked up): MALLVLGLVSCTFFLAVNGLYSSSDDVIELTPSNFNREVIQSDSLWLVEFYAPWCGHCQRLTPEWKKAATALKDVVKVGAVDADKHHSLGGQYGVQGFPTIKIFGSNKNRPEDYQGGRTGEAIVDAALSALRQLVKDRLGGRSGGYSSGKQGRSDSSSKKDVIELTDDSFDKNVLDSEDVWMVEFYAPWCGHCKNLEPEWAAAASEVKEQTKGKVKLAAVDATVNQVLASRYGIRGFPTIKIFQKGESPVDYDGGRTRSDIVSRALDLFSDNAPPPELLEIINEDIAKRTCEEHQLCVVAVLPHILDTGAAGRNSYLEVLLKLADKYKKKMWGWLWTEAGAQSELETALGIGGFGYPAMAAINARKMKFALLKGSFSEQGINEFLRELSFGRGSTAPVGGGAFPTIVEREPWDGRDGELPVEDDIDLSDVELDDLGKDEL
rRNA inh HTS = selective bacterial rRNA inhibition in E. coli; 350,000 tested, 1.6% active; E. coli WT GFP vs humanized-ribosome RFP mutants, fluorescence, 24 h; active compounds read low; DMSO median 0, no signal -100; GFP signal change (wild-type ribosome), % (test concentration not listed);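 active = significant combined selectivity score with lowered wild-type GFP, culture density cut under 30%, mutant RFP and density less affected; inactive = any of these conditions unmet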
Numbers without * were called inactive; u = inconclusive; x = no result given; ! = a repeat was not active; [ ] = remark or other dose.

SMILES	PDI turbidity	PvdQ acylase	Env fusion inh	FN deposition inh	ERp5 inh	rRNA inh HTS
O=C(COc1ccc(Br)cc1)NCc1ccccn1	9.7	5.7	x	x	-0.9	6.1
O=C(c1ccccc1)N1N=C(c2cccs2)CC1c1ccccc1O (stereo unspecified)	-5.2	8.9	21.5	12.0	0.8	-20.8
Cc1ccc(C(=O)CC(=O)c2ccccc2C)c(O)c1	-1.3	-9.9	-1.8	11.5	1.0	-49.0
COc1ccc(NC(=O)Nc2ccc3c(c2)CC(=O)N([C@H](C)CO)C[C@@H](C)[C@H](CN(C)Cc2ccc(Oc4ccccc4)cc2)O3)cc1	x	x	60.0*[16.7 µM]	x	-3.2	2.4
COc1ccc2[nH]c3c(=O)n4c(nc3c2c1)SCCC4	0.1	-2.6	-16.2	x	1.9	-28.1*
CCCCCCCNC(=O)C1(CC2CC(c3cccc(Br)c3)=NO2)CCN(C(=O)CCCCCBr)CC1 (stereo unspecified)	-2.1	15.8	0.3	10.2	-5.1	-20.1*
O=C(Nc1ccc(F)cc1)N[C@H]1CC[C@H](CCNS(=O)(=O)c2cccc(Cl)c2)O[C@@H]1CO	x	x	u	-6.6	-8.2	-17.4*!
O=[N+]([O-])c1ccc(-c2csc(NN=C3CCCC3)n2)cc1	6.3	-2.6	-5.4	-1.4	10.4	-21.9*
C[C@H]1CN([C@@H](C)CO)C(=O)c2cc(Br)cnc2O[C@@H]1CN(C)C(=O)Nc1ccc(C(F)(F)F)cc1	5.3	x	-3.4	11.9	6.3	-12.2*!
CCCC#Cc1cnc2c(c1)C(=O)N([C@H](C)CO)C[C@@H](C)[C@H](CN(C)C(=O)CCN1CCCCC1)O2	x	x	x	-2.7	x	2.7
CCC(=O)c1ccc(OC(=O)c2cccs2)cc1	0.5	41.4*	27.8	2.6	x	x
O=C(c1cccnc1)N1C[C@@H]2[C@H](c3ccccc31)[C@@H](CO)N2C(=O)C1CCCCC1	x	x	x	-2.4	7.3	4.2
CC(=O)N(C)C[C@H]1Oc2ncc(-c3ccc(C(=O)N(C)C)cc3)cc2C(=O)N([C@H](C)CO)C[C@@H]1C	x	x	17.3[16.7 µM]	x	-4.0	8.4
O=C(c1ccccc1)c1ccc(-c2ccc(O)cc2)cc1	1.5	-13.7	-13.9	14.7	0.7	-28.3*
C[C@H](CO)N1C[C@H](C)[C@H](CN(C)S(=O)(=O)c2ccc(F)cc2)Oc2c(NC(=O)NC3CCCCC3)cccc2C1=O	x	x	x	-7.2	5.0	-10.6
O=c1c(/C=N/O)c(Nc2ccccc2)nc2ccccn12	-1.3	-46.0	x	x	-5.8	-19.8*
C[C@H]1CN([C@@H](C)CO)S(=O)(=O)c2ccc(-c3cccc(C#N)c3)cc2O[C@H]1CN(C)Cc1cccc(F)c1	x	x	74.1*[16.7 µM]	0.8	4.2	0.9
Cn1c(=O)[nH]c(=O)c2c1nc(N1CCNCC1)n2Cc1cccc2ccccc12	2.0	-18.9	58.2*	3.2	x	x
COc1ccccc1-n1c(SCC(=O)O)nc2c(sc(=S)n2-c2ccc(C)c(C)c2)c1=O	-4.7	-6.1	-3.3	10.2	-2.5	-20.8*
Cc1cc(NO)c(C(C)C)cc1N=O	4.9	7.7	66.5*	1.6	-3.7	x
O=C(CSc1n[nH]c(=O)n1C1CC1)Nc1cc(Cl)ccc1Oc1ccccc1	-0.6	-8.2	127.8*	x	x	x
O=C(c1c[nH]c(C(=O)C(Cl)(Cl)Cl)c1)c1ccc(F)cc1F	15.4	-15.3	1.6	-1.2	2.1	-1.7
Cc1nn(S(=O)(=O)c2cccs2)c(C)c1Sc1ccc([N+](=O)[O-])cc1	0.1	3.7	97.4*	2.9	-4.3	-12.8
O=C(Nc1ccc2c(c1)OCCO2)c1ccc(S(=O)(=O)N2CCCCC2)cc1	6.1	2.8	14.8	1.2	0.9	-32.1*
O=C(Nc1ccccc1F)N[C@@H]1C=C[C@H](CC(=O)N2CCCCC2)O[C@H]1CO	x	x	-31.6[16.7 µM]	-6.2	1.8	0.1
SMILES	PDI turbidity	PvdQ acylase	Env fusion inh	FN deposition inh	ERp5 inh	rRNA inh HTS
O=C(C[n+]1cc(-c2ccc(Br)cc2)n2c1CCCCC2)c1ccccc1	-0.3	0.2	8.5	x	5.2	-50.5
Cc1sc(-n2cccc2)c(C(=O)O)c1C	5.1	9.8	-31.6	13.0	x	x
CO[C@@H]1CN(C)C(=O)c2cc(NS(C)(=O)=O)ccc2OC[C@@H](C)N(Cc2ccccc2)C[C@@H]1C	x	x	-1.0[16.7 µM]	1.5	-1.3	-1.3
C[C@@H]1CCCCO[C@@H](CN(C)Cc2ccc(C(=O)O)cc2)[C@H](C)CN([C@@H](C)CO)C(=O)c2cc(NC(=O)Nc3ccc(F)cc3)ccc2O1	x	x	-1.7[16.7 µM]	x	-1.1	2.5
CCN(CC)c1c(-c2ccccc2)c2cc(C)ccc2[nH]c1=O	-1.5	-5.8	68.1*	-0.1	-3.4	-1.7
CCCCNC(=O)Nc1nc2ccc(CC)cc2s1	-5.8	-3.3	-9.0	34.0*	-5.3	7.4
O=C(N/N=C/c1cccs1)c1cc(-c2ccc(Cl)s2)[nH]n1	-4.0	-5.1	-12.6	20.8	1.2	-21.6*
O=C(Nc1ccc(F)cc1)N[C@H]1CC[C@H](CCNS(=O)(=O)c2cccc(Cl)c2)O[C@H]1CO	x	x	18.2[16.7 µM]	3.2	0.8	-7.2
NS(=O)(=O)c1ccc(CCNc2ncnc3sccc23)cc1	2.8	-14.3	48.8*	-5.8	x	x
O=S(=O)(c1ccc(NC(=S)N2CCN(c3ccccc3F)CC2)cc1)N1CCOCC1	-0.4	2.2	58.8*	-4.3	6.0	-5.4
CCSc1ccc([C@@H]2[C@H]3C(=O)N(CC)C(=O)[C@H]3[C@]3(C(=O)OC)CCCCN23)cc1	8.6	4.5	-14.7	-1.5	0.7	11.3
CC(C)[C@H]1CCc2cnnn2COC[C@H](c2ccccc2)NC1=O	x	x	x	2.7	x	5.9
Cc1ccc(S(=O)(=O)N2[C@@H]3CNC[C@H]2C3c2ccc(-c3ccccc3C)cc2)cc1 (stereo partly specified)	x	x	x	7.7	4.9	-15.7
C[C@@H]1CCCCO[C@H](CN(C)C(=O)c2ccccc2)[C@H](C)CN([C@@H](C)CO)C(=O)c2cc(NS(=O)(=O)c3ccc(F)cc3)ccc2O1	x	x	-2.0[16.7 µM]	x	-3.0	0.4
COc1cccc(NC(=O)CN(C)CC(=O)Nc2cccc(C(F)(F)F)c2)c1	-3.1	-9.2	17.5	2.9	0.6	-34.3
Nc1c(C(=O)NCc2ccccc2)c2nc3ccccc3nc2n1CCCN1CCOCC1	-1.6	-6.8	-12.8	0.6	4.4	0.1
CC(c1cccs1)N(Cc1ccco1)C(=S)Nc1ccccc1Cl (stereo unspecified)	1.0	-13.6	-0.7	2.2	3.9	-19.6*
C[C@H](CO)N1C[C@H](C)[C@@H](CN(C)Cc2ccc(Cl)c(Cl)c2)Oc2ccc(NC(=O)Nc3ccc4c(c3)OCO4)cc2C1=O	x	x	x	x	-2.2	-3.2
Cc1ccc(-c2ccc3c(c2)O[C@@H](CN(C)Cc2ccccc2)[C@H](C)CN([C@@H](C)CO)S3(=O)=O)cc1	x	x	23.9[16.7 µM]	-1.9	-9.7	-2.3
COc1ccccc1NCC(=O)NNC(C)C(=O)Nc1cccc(Cl)c1 (stereo unspecified)	3.5	3.9	31.9	-5.3	5.6	-32.2*

Screening results from PubChem BioAssay.
